Experimental data taken from ChEMBL document CHEMBL4814031, “In pursuit of a selective hepatocellular carcinoma therapeutic agent: Novel thalidomide derivatives with antiproliferative, antimigratory and STAT3 inhibitory properties” (Eur J Med Chem, 2021).
One block for each compound: values may come before it. The source made the active and inactive calls. No cut-off for these calls is given here.

How the values were obtained:
BMOL-T [1] = experiment: (§1) Antiproliferative activity against mouse BMOL-T cells assessed as cell growth inhibition at 10 uM measured every 4 hrs for 3 days by IncuCyte zoom live cell analysis relative to control; assay type: functional; conditions: time 3.0 day
[2] = Antiproliferative activity against mouse BMOL-NT cells assessed as cell growth inhibition at 10 uM measured every 4 hrs for 3 days by IncuCyte zoom live cell analysis relative to control; assay type: cell-based; conditions: time 3 day; for Activity: bmol-nt, 72 h, 10 µM
[3] = Antiproliferative activity against mouse BMOL-NT cells assessed as cell growth by measuring doubling time at 10 uM measured every 4 hrs for 3 days by IncuCyte zoom live cell analysis (reference value: 18 to 19 hrs); assay type: cell-based; conditions: 72 h, time 3 day
[4] = Antiproliferative activity against mouse BMOL-NT cells assessed as change in doubling time at 10 uM measured every 4 hrs for 3 days by IncuCyte zoom live cell analysis relative to control; assay type: cell-based; conditions: 72 h, time 3 day
[5] = Antiproliferative activity against mouse BMOL-T cells assessed as cell growth by measuring doubling time at 10 uM measured every 4 hrs for 3 days by IncuCyte zoom live cell analysis (reference value: 14.3 to 15 hrs); assay type: functional; conditions: time 3 day
[6] = Antiproliferative activity against mouse BMOL-T cells assessed as change in doubling time at 10 uM measured every 4 hrs for 3 days by IncuCyte zoom live cell analysis relative to control; assay type: functional; conditions: time 3 day
[7] = Inhibition of Akt phosphorylation in mouse BMOL-NT cells assessed as change in phosphorylated Akt level at 10 uM incubated for 6 hrs by immunofluorescent assay relative to control; assay type: cell-based; set-up: scale not given: the % may be the effect or the level left
In short: (§2)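 BMOL cells in supplemented Williams' E medium were treated 6 h with compound or 0.1% DMSO vehicle. Fixed in 4% PFA, permeabilised with 0.1% Triton X-100, blocked, then incubated 18 h with anti-phospho-p65, -Akt or -STAT3, then secondary antibody 1 h and Hoechst. High-content imaging of per-cell intensity and nuclear:whole-cell ratio. Mean of two experiments, SD.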

[8] = Antimigratory activity against mouse BMOL-T cells assessed as inhibition of cell migration at 10 uM incubated for 16 hrs by scratch wound healing assay relative to control; assay type: functional
In short: (§3)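 Wound healing in BMOL-T cells plated at 20,000/well in supplemented Williams' E medium and grown 24 h. Wounds made with a Woundmaker, then medium replaced with fresh medium holding compound or 0.1% DMSO vehicle. Live-cell imaging every 2 h over 24 h, read as average wound width (µm). n = 3, SEM.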

[9] = as §1; assay type: functional; conditions: 72 h, time 3 day
[10] = molecular target: Transcription factor p65 (Mus musculus) (UniProt Q04207); experiment: Inhibition of NFkB p65 nuclear translocation in mouse BMOL-T cells assessed as change in nuclear p65 level at 10 uM incubated for 6 hrs by immunofluorescent assay relative to control; assay type: subcellular; set-up: scale not given: the % may be the effect or the level left; conditions: Nucleus; in short: as §2
Transcription factor p65 (Mus musculus), sequence (Q04207 whole entry): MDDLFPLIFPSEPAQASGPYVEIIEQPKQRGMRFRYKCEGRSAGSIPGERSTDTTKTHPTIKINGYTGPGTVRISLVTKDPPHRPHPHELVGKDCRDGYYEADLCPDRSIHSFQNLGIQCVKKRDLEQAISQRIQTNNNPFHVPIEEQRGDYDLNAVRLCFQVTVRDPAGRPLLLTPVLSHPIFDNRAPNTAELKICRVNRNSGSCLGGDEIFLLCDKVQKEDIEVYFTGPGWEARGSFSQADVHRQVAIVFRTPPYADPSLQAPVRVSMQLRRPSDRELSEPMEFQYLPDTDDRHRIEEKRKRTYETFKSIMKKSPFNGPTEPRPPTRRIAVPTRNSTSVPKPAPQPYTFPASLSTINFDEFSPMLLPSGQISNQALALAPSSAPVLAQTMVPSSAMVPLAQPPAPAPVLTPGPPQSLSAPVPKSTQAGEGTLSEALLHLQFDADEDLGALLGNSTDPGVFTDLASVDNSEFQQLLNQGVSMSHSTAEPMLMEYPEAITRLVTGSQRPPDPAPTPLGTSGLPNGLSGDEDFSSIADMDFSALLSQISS

Transcription factor p65 [11] = molecular target: T1, Transcription factor p65 (Mus musculus, UniProt Q04207); experiment: Inhibition of NFkB p65 phosphorylation in mouse BMOL-NT cells assessed as change in phosphorylated p65 level at 10 uM incubated for 6 hrs by immunofluorescent assay relative to control; assay type: cell-based; set-up: scale not given: the % may be the effect or the level left; in short: as §2
T1 sequence (Q04207 whole entry): as above

[12] = Selectivity for antiproliferative activity against mouse BMOL-T cells over mouse BMOL-NT cells at 10 uM measured every 4 hrs for 3 days by IncuCyte zoom live cell analysis; conditions: time 3 day
[13] = (§4) Antiproliferative activity against mouse BMOL-T cells assessed as minimum concentration required for cell growth inhibition measured every 4 hrs for 3 days by IncuCyte zoom live cell analysis; assay type: functional; conditions: time 3 day
In short: (§5)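 Dose series for BMOL-T proliferation: cells plated at 1000/well, compound added from 2× solutions (final 0.1% DMSO), imaged every 4 h for 3 days. Doubling time from the log-phase linear part of a log confluence vs time curve, expressed as % change over vehicle. n = 3, SEM.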

BMOL-T [14] = experiment: as §4; assay type: functional; conditions: time 3.0 day; in short: as §5
[15] = Selectivity for antiproliferative activity against mouse BMOL-T cells over mouse BMOL-NT cells at 26 uM measured every 4 hrs for 3 days by IncuCyte zoom live cell analysis; conditions: time 3 day
BMOL-T [16] = experiment: Antimigratory activity against mouse BMOL-T cells assessed as inhibition of cell migration at 10 uM incubated for 24 hrs by scratch wound healing assay; assay type: functional, cell-based; in short: as §3
[17] = molecular target: Signal transducer and activator of transcription 3 (Mus musculus) (UniProt P42227); experiment: Inhibition of STAT3 phosphorylation in mouse BMOL-T cells assessed as change in phosphorylated STAT3 level at 10 uM incubated for 6 hrs by immunofluorescence assay relative to control; assay type: cell-based; set-up: scale not given: the % may be the effect or the level left; in short: as §2
Signal transducer and activator of transcription 3 (Mus musculus), sequence (P42227 whole entry): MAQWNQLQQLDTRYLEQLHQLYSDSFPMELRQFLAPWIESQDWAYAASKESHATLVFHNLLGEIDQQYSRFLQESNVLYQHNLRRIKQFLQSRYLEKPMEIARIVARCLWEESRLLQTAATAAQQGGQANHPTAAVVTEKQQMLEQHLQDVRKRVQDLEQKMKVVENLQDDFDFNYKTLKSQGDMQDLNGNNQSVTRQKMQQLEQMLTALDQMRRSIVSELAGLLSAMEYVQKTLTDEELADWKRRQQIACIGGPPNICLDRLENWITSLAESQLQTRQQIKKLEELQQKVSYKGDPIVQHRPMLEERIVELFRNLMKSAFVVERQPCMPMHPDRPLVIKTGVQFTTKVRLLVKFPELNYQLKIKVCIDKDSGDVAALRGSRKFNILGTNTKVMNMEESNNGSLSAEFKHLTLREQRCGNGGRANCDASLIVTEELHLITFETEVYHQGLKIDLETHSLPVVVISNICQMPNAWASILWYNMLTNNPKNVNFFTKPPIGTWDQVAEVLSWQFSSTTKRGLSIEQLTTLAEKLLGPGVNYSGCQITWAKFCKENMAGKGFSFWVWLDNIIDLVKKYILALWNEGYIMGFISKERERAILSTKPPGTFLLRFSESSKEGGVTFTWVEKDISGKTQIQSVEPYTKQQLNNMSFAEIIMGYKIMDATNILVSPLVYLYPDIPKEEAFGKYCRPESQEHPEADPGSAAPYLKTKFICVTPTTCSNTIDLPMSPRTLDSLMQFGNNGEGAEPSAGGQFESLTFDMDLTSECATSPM

[18] = molecular target: Signal transducer and activator of transcription 3 (Mus musculus) (UniProt P42227); experiment: Inhibition of STAT3 phosphorylation in mouse BMOL-T cells assessed as change in nuclear phosphorylated STAT3 level at 10 uM incubated for 6 hrs by immunofluorescence assay relative to control; assay type: subcellular; set-up: scale not given: the % may be the effect or the level left; conditions: Nucleus; in short: as §2
[19] = Antiproliferative activity against mouse BMOL-NT cells assessed as cell growth inhibition at >10 uM measured every 4 hrs for 3 days by IncuCyte zoom live cell analysis; assay type: cell-based; conditions: 72 h, time 3 day
BMOL-T [20] = experiment: Effect on STAT3 expression in mouse BMOL-T cells at 10 uM by AlphaLISA assay; assay type: functional, cell-based
In short: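 AlphaLISA in BMOL-T cells treated at 10 µM with 0.1% DMSO vehicle as control. Read as normalised fluorescence for total STAT3, or as the ratio of total STAT3 to p-STAT3. n ≥ 3, SEM. Significance by ANOVA with Dunnett's test.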

BMOL-T [21] = experiment: Inhibition of Akt phosphorylation in mouse BMOL-T cells assessed as change in nuclear phosphorylated Akt level at 10 uM incubated for 6 hrs by immunofluorescent assay relative to control; assay type: subcellular; set-up: scale not given: the % may be the effect or the level left; conditions: Nucleus; in short: as §2
[22] = Inhibition of Akt phosphorylation in mouse BMOL-NT cells assessed as change in nuclear phosphorylated Akt level at 10 uM incubated for 6 hrs by immunofluorescent assay relative to control; assay type: subcellular, Nucleus; set-up: scale not given: the % may be the effect or the level left; in short: as §2
BMOL-T [23] = experiment: Inhibition of Akt phosphorylation in mouse BMOL-T cells assessed as change in phosphorylated Akt level at 10 uM incubated for 6 hrs by immunofluorescent assay relative to control; assay type: cell-based; set-up: scale not given: the % may be the effect or the level left; in short: as §2
[24] = molecular target: Transcription factor p65 (Mus musculus) (UniProt Q04207); experiment: Inhibition of NFkB p65 phosphorylation in mouse BMOL-T cells assessed as change in phosphorylated p65 level at 10 uM incubated for 6 hrs by immunofluorescent assay relative to control; assay type: cell-based; set-up: scale not given: the % may be the effect or the level left; in short: as §2
[25] = molecular target: T2, Signal transducer and activator of transcription 3 (Mus musculus, UniProt P42227); experiment: Inhibition of STAT3 phosphorylation in mouse BMOL-NT cells assessed as change in phosphorylated STAT3 level at 10 uM incubated for 6 hrs by immunofluorescence assay relative to control; assay type: cell-based; set-up: scale not given: the % may be the effect or the level left; in short: as §2
T2 sequence (P42227 whole entry): as above

[26] = molecular target: T2, Signal transducer and activator of transcription 3; experiment: Inhibition of STAT3 phosphorylation in mouse BMOL-NT cells assessed as change in nuclear phosphorylated STAT3 level at 10 uM incubated for 6 hrs by immunofluorescence assay relative to control; assay type: subcellular, Nucleus; set-up: scale not given: the % may be the effect or the level left; in short: as §2
Transcription factor p65 [27] = molecular target: T1, Transcription factor p65; experiment: Inhibition of NFkB p65 nuclear translocation in mouse BMOL-NT cells assessed as change in nuclear p65 level at 10 uM incubated for 6 hrs by immunofluorescent assay relative to control; assay type: subcellular, Nucleus; set-up: scale not given: the % may be the effect or the level left; in short: as §2

SMILES: O=C1CCC(N2C(=O)c3cccc(Nc4ccc5c(c4)CCCC5)c3C2=O)C(=O)N1 (configuration not stated)
Activity (BMOL-T [1]): Active
inhibition at 72 h, 10 µM ([2]; BMOL-NT cells): ≤ 10%

SMILES: CC(C)c1ccc(S(=O)(=O)c2cccc3c2C(=O)N(C2CCC(=O)NC2=O)C3=O)cc1 (configuration not stated)
Time [3]: 17.4 h
Activity [4]: 3%
Time [5]: 14.9 h
Activity [6]: 3%

SMILES: COc1ccc(Sc2cccc3c2C(=O)N(C2CCC(=O)NC2=O)C3=O)cc1 (configuration not stated)
Activity [2]: Toxic

SMILES: CC(C)c1ccc(Oc2cccc3c2C(=O)N(C2CCC(=O)NC2=O)C3=O)cc1 (configuration not stated)
Time [3]: 17.5 h
Time [5]: 15.4 h
Activity [6]: 5%

SMILES: Cc1ccccc1Nc1cccc2c1C(=O)N(C1CCC(=O)NC1=O)C2=O (configuration not stated)
Activity (BMOL-T [1]): inactive

SMILES: CC(C)c1ccc(Nc2ccc3c(c2)C(=O)N(C2CCC(=O)NC2=O)C3=O)cc1 (configuration not stated)
Time [3]: 17.2 h
Time [5]: 14.1 h
Activity [6]: 3%

Activity [7]: 4%
Activity [10]: -9%
Activity (Transcription factor p65 [11]): -1%
Activity [17]: -7%
Activity [18]: -10%
Activity (BMOL-T [21]): 4%
Activity [22]: -10%
Activity [24]: -7%
Activity [25]: -4%
Activity [26]: -13%
Activity (Transcription factor p65 [27]): -11%
SMILES: CC(C)(C)c1ccc(Nc2cccc3c2C(=O)N(C2CCC(=O)NC2=O)C3=O)cc1 (configuration not stated)
inhibition at 10 µM [8]: 94%
inhibition at 10 µM [9]: 31%
Selectivity ratio [12]: 23
MAC [13]: 4 µM
Activity (BMOL-T [14]): Dose-Dependent Effect
Selectivity ratio [15]: 3
Activity (BMOL-T [16]): Active
Activity [19]: Toxic
Activity (BMOL-T [20]): inactive
Activity (BMOL-T [23]): 4%

SMILES: CC(C)Oc1ccc(Nc2cccc3c2C(=O)N(C2CCC(=O)NC2=O)C3=O)cc1 (configuration not stated)
Activity (BMOL-T [1]): Active

SMILES: O=C1CCC(N2C(=O)c3cccc(Sc4ncccn4)c3C2=O)C(=O)N1 (configuration not stated)
Activity [2]: Non-Toxic

SMILES: O=C1CCC(N2C(=O)c3cccc(Nc4ccccn4)c3C2=O)C(=O)N1 (configuration not stated)
Activity [2]: Toxic

SMILES: CC(C)c1ccc(Nc2cccc3c2C(=O)N(C2CCC(=O)NC2=O)C3=O)cc1 (configuration not stated)
Time [3]: 17.3 h
Time [5]: 16.3 h
Activity [6]: 19%

SMILES: O=C1CCC(N2C(=O)c3ccccc3C2=O)C(=O)N1 (configuration not stated) [THALIDOMIDE]
Time [3]: 18 h
Time [5]: 15 h

SMILES: O=C1CCC(N2C(=O)c3cccc(Sc4ccc(C(F)(F)F)cc4)c3C2=O)C(=O)N1 (configuration not stated)
Activity (BMOL-T [1]): inactive

SMILES: O=C1CCC(N2C(=O)c3cccc(Cc4ccccc4)c3C2=O)C(=O)N1 (configuration not stated)
Time [3]: 17.7 h
Activity [4]: 2%
Time [5]: 13.8 h

SMILES: Cc1ccc(Sc2cccc3c2C(=O)N(C2CCC(=O)NC2=O)C3=O)cc1 (configuration not stated)
Time [3]: 19.3 h

SMILES: O=C1CCC(N2C(=O)c3cccc(Nc4ccccc4)c3C2=O)C(=O)N1 (configuration not stated)
Time [3]: 17.4 h
Time [5]: 14.3 h
Activity [6]: 7%

SMILES: COc1ccc(Nc2cccc3c2C(=O)N(C2CCC(=O)NC2=O)C3=O)cc1 (configuration not stated)
Activity (BMOL-T [1]): Active
